Article PMC5776680 (Biochemistry, 2017)
Blank lines part the entries; values can stand above or below the substance they belong to.

Tests used:
Format in all cases: biochemical
[1] = biological target: T1, PRMT8 (Homo sapiens, UniProt Q9NR22); test: PRMT8 single-point radioactive methylation assay; details: compared with the unmodified peptide
[2] = biological target: human recombinant PRMT1 (Homo sapiens, UniProt Q99873); test: PRMT1 single-point radioactive methylation assay; details: compared with the unmodified peptide
[3] = biological target: T1, PRMT8; test: PRMT8 steady-state kinetics, radioactive filter-binding methylation assay; details: 0.05 μM PRMT8, 15 μM [14C]-SAM, 35 min, 30 °C; data not shown
How it was run: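 Recombinant His-tagged PRMT8 was expressed in E. coli BL21(DE3) and Ni-NTA purified. Reactions were run in 50 mM HEPES pH 8, 10 mM NaCl, 0.5 mM EDTA, 0.5 mM DTT with 0.25–16 μM N-acetylated H4(1–20) peptide (unmodified, K5me or K5ac), initiated with enzyme. They were isopropanol-quenched, P81 filter-bound, washed with NaHCO3 pH 9 and scintillation-counted against [14C]-SAM reference. Rates were Hill-fitted, at least duplicate.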

[4] = biological target: T2, truncated PRMT3 (residues 211–531) (Homo sapiens, UniProt O60678); test: PRMT3 steady-state kinetics, radioactive filter-binding methylation assay
How it was run: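 E. coli-expressed His-tagged PRMT3 (residues 211–531) was used. Reactions in 50 mM HEPES pH 8, 10 mM NaCl, 0.5 mM EDTA, 0.5 mM DTT contained 0.25–8 μM N-acetylated H4(1–20) peptide (unmodified, K5me or K5ac). Products were P81 filter-bound, washed with NaHCO3 pH 9 and scintillation-counted. Rates (product/[E] per min) were fitted to the Hill or Michaelis-Menten equation, at least duplicate.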

[5] = biological target: T2, truncated PRMT3 (residues 211–531); test: PRMT3 single-point radioactive methylation assay; details: 0.05 μM PRMT3, 5 μM [14C]-SAM, 10 μM peptide, 30 °C, 35 min

T2 sequence (O60678 211-531): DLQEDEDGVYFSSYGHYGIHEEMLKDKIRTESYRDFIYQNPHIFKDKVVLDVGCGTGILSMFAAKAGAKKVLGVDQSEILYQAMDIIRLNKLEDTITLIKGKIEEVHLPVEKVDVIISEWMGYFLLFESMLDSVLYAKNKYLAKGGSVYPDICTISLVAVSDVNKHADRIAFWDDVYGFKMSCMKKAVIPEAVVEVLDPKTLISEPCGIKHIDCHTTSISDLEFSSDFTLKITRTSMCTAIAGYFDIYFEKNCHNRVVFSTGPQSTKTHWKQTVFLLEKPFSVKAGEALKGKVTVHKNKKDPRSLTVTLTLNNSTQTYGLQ
T1 sequence (Q9NR22 whole entry): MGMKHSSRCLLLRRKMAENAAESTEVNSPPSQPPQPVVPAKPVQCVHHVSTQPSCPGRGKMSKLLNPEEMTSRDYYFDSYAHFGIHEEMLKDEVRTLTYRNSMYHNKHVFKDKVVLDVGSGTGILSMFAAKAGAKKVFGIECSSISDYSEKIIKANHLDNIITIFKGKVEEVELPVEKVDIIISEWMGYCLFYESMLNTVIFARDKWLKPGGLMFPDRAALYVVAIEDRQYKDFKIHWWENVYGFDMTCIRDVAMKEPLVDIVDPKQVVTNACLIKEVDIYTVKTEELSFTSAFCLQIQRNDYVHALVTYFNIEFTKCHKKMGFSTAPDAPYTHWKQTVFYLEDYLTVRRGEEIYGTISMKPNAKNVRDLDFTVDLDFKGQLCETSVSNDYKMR
human recombinant PRMT1, sequence (Q99873 whole entry): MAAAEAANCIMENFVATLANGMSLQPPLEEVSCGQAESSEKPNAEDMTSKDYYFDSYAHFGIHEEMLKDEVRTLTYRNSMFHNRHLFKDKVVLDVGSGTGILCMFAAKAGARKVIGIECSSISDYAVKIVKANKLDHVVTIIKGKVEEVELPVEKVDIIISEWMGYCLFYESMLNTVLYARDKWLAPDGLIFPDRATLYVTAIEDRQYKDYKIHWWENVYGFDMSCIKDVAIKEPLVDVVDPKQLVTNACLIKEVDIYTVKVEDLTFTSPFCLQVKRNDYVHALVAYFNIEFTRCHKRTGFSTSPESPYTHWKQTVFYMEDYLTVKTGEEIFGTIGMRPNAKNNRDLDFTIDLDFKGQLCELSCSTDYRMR

Substance: Ac-H4(1-21): N-terminally acetylated histone H4 peptide, residues 1-21
effect of the modification on arginine methylation by PRMT8 [1]: did not strongly affect arginine methylation
effect of the modification on arginine methylation by PRMT1 [2]: did not strongly affect arginine methylation

Substance: Ac-SGRGKmeGGKGLGKGGAKRHRK [Ac-H4(1-20)K5me]
peptide concentration above which substrate inhibition appeared [3]: above 4 μM
peptide concentration above which substrate inhibition appeared ([4]; 0.05 μM PRMT3, 15 μM [14C]-SAM, 35 min, 30 °C, data not shown): above 8 μM
increase of kcat in comparison to Ac-H4(1-20) ([4]; PRMT3, Hill fit): 3 fold
catalytic efficiency higher than Ac-H4(1-20) ([4]; PRMT3, kcat/K0.5): ~4 fold
increase in arginine methylation in comparison to Ac-H4(1-20) [5]: over 5 fold

increase of K0.5 in comparison to Ac-H4(1-20) ([4]; PRMT3, Hill fit): 2 fold
Substance: Ac-SGRGKacGGKGLGKGGAKRHRK [Ac-H4(1-20)K5ac]
